Publication PMC8148061 (Acta Pharmaceutica Sinica. B, 2020)
“Also recorded” adds a separate entry of the source.

Key:
[1] = biological target: Bcr-Abl^WT (Homo sapiens, UniProt P00519+P11274); assay: Western blot degradation study in K562 cells; assay type: cell-based
[2] = system: Ba/F3 Bcr-Abl^T315I; assay: Antiproliferation cell assay; assay type: cell-based; conditions: Mus musculus, BaF3, 72 h, read-out: Cellular inhibition IC50 Ba/F3 Bcr-Abl^T315I
[3] = system: K562; assay: Antiproliferation cell assay; assay type: cell-based, human; conditions: Homo sapiens, K562, 72 h, read-out: Cellular inhibition IC50 K562
Summary of the method: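 K562 (ATCC) cells were grown in RPMI-1640 with 10% FBS, penicillin, streptomycin and 2 mmol/L glutamine at 37 °C in humidified CO2. Log-phase cells were seeded at ~3000/well, rested overnight, then exposed to test compound or vehicle for 72 h (10 mmol/L DMSO stocks). CCK-8 was read as OD450−OD650, with viability normalised to no-cell blank and vehicle wells. IC50 came from concentration–response curve fitting, mean ± SD.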

[4] = biological target: Bcr-Abl^T315I (Homo sapiens, UniProt P00519+P11274, T315I); assay: Western blot degradation study in Ba/F3 cells expressed Bcr-Abl^T315I; assay type: cell-based; conditions: for DR against Ba/F3 Bcr-Abl^T315I (%) 100 nmol/L / DR against Ba/F3 Bcr-Abl^T315I (%) 300 nmol/L: 24 h treatment, Western blot
[5] = system: Ba/F3 Bcr-Abl^WT; assay: Antiproliferation cell assay; assay type: cell-based; conditions: Mus musculus, BaF3, 72 h, read-out: Cellular inhibition IC50 Ba/F3 Bcr-Abl^WT
[6] = Pharmacokinetics in mice, single i.p. injection; assay type: in vivo, ICR mice; conditions: 20 mg/kg
[7] = system: Ba/F3 Bcr-Abl^T315I xenograft; assay: In vivo antitumor efficacy, Ba/F3 Bcr-Abl^T315I xenograft model; design: species or system CB17-SCID mice
Summary of the method: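 Ba/F3 Bcr-AblT315I cells in normal saline were implanted s.c. in the right flank of CB17-SCID mice (2 × 10^6 cells/0.1 mL). Mice were randomised at mean tumour volume 100–200 mm3 and dosed i.p. every two days at 10 or 20 mg/kg. Vehicle was 5% DMSO + 10% solutol + 85% saline. Body weight and tumour volume (L × W²/2) were recorded every two days. Terminal tumours were formalin-fixed, paraffin-sectioned and TUNEL-stained.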

[8] = biological target: Bcr-Abl^T315I / CRBN E3 ligase (UniProt P00519+P11274+Q8C7D2, T315I); assay: Co-immunoprecipitation in Ba/F3 Bcr-Abl^T315I cells; assay type: cell-based; conditions: 24 h treatment
Summary of the method: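 After 24 h exposure to a range of test compound concentrations, cells were lysed on ice in RIPA with protease and phosphatase inhibitors. Protein was BCA-quantified and equalised; ~4/5 of each lysate went to IP and the rest served as input. Anti-c-Abl antibody was added overnight at 4 °C, then protein A+G agarose for 2 h at 4 °C. Beads were washed five times in RIPA without inhibitors, and complexes were immunoblotted for CRBN.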

Compound | degradation on K562 cells expressing Bcr-Abl ([1]; 24 h treatment (data not shown)) | IC50 [2] | IC50 [3] | DR against Ba/F3 Bcr-Abl^T315I (%) 100 nmol/L ([4]; 100 nmol/L) | DR against Ba/F3 Bcr-Abl^T315I (%) 300 nmol/L [4] | degradation potency relative to GZD824 ([4]; DR at 300 nmol/L) | IC50 [5] | treatment time after which Bcr-Abl^WT was substantially reduced in K562 cells ([1]; 100 nmol/L, time-course) | plasma concentration over time [6] | tumor growth inhibition (TGI) ([7]; 20 mg/kg, i.p., q2d, 10 consecutive days) | body weight loss relative to the vehicle matched controls ([7]; 20 mg/kg, i.p., q2d, during the treatment) | mortality ([7]; during the treatment) | tumor growth (in words) ([7]; i.p., once every two days) | apoptosis in xenograft tumor (TUNEL) ([7]; mouse, in vivo) | mechanism of Bcr-Abl^T315I degradation (Co-IP) [8] | treatment time after which Bcr-Abl^T315I protein level was substantially reduced ([4]; 100 nmol/L, time-course) | Bcr-Abl^T315I degradation after preincubation with proteasome inhibitor MG132 ([4]; 20 μmol/L MG132, then 7o 24 h at 100 and 300 nmol/L) | treatment time of maximum degradation ([4]; Ba/F3 Bcr-Abl^T315I, time-course)
Cc1ccc(C(=O)Nc2ccc(CN3CCN(CCOCCOCCC(=O)Nc4cccc5c4C(=O)N(C4CCC(=O)NC4=O)C5=O)CC3)c(C(F)(F)F)c2)cc1C#Cc1cnc2[nH]ncc2c1 (stereo not drawn) [compound 7a, 3-((1H-Pyrazolo[3,4-b]pyridin-5-yl)ethynyl)-N-(4-((4-(2-(2-(3-((2-(2,6-dioxopiperidin-3-yl)-1,3-dioxoisoindolin-4-yl)amino)-3-oxopropoxy)ethoxy)ethyl)piperazin-1-yl)methyl)-3-(trifluoromethyl)phenyl)-4-methylbenzamide] | does not exhibit obvious degradation | 83.2 ± 27.8 nM | 7.9 ± 5.2 nM | −15.35% | 39.01% | 2 fold | 10 ± 2.1 nM |  |  |  |  |  |  |  |  |  |  | 
Cc1ccc(C(=O)Nc2ccc(CN3CCN(CCOCCOCCOCCOCCOCCC(=O)Nc4cccc5c4C(=O)N(C4CCC(=O)NC4=O)C5=O)CC3)c(C(F)(F)F)c2)cc1C#Cc1cnc2[nH]ncc2c1 (stereo not drawn) [7j, 1-(4-(4-(3-((1H-Pyrazolo[3,4-b]pyridin-5-yl)ethynyl)-4-methylbenzamido)-2-(trifluoromethyl)benzyl)piperazin-1-yl)-N-(2-(2,6-dioxopiperidin-3-yl)-1,3-dioxoisoindolin-4-yl)-3,6,9,12,15-pentaoxaoctadecan-18-amide] |  | 60.1 ± 0.3 nM | 2.8 ± 0.4 nM | −23.27% | 21.17% |  | 14.3 ± 0.3 nM |  |  |  |  |  |  |  |  |  |  | 
Cc1ccc(C(=O)Nc2ccc(CN3CCN(CCOCCOCCOc4cccc5c4C(=O)N(C4CCC(=O)NC4=O)C5=O)CC3)c(C(F)(F)F)c2)cc1C#Cc1cnc2[nH]ncc2c1 (stereo not drawn) [7c, 3-((1H-Pyrazolo[3,4-b]pyridin-5-yl)ethynyl)-N-(4-((4-(2-(2-(2-((2-(2,6-dioxopiperidin-3-yl)-1,3-dioxoisoindolin-4-yl)oxy)ethoxy)ethoxy)ethyl)piperazin-1-yl)methyl)-3-(trifluoromethyl)phenyl)-4-methylbenzamide] |  | 212 ± 101 nM | 3.2 ± 0.1 nM | −15.62% | 9.98% |  | 22.4 ± 10.2 nM |  |  |  |  |  |  |  |  |  |  | 
Cc1ccc(C(=O)Nc2ccc(CN3CCN(CCOCCOCCC(=O)N[C@H](C(=O)C4C[C@H](O)C[C@H]4C(=O)NCc4ccc(-c5scnc5C)cc4)C(C)(C)C)CC3)c(C(F)(F)F)c2)cc1C#Cc1cnc2[nH]ncc2c1 (stereo partly drawn) [7d, 3-((1H-Pyrazolo[3,4-b]pyridin-5-yl)ethynyl)-N-(4-((4-(2-(2-(3-(((2S)-1-((2R,4S)-4-hydroxy-2-((4-(4-methylthiazol-5-yl)benzyl)carbamoyl)cyclopentyl)-3,3-dimethyl-1-oxobutan-2-yl)amino)-3-oxopropoxy)ethoxy)ethyl)piperazin-1-yl)methyl)-3-(trifluoromethyl)phenyl)-4-methylbenzamide] |  | 981 ± 24.9 nM | 31 ± 0.1 nM | −18.26% | −10.51% |  | 337 ± 6.1 nM |  |  |  |  |  |  |  |  |  |  | 
Cc1ccc(C(=O)Nc2ccc(CN3CCN(CCOCCOCCC(=O)Nc4cccc5c4CN(C4CCC(=O)NC4=O)C5=O)CC3)c(C(F)(F)F)c2)cc1C#Cc1cnc2[nH]ncc2c1 (stereo not drawn) [7b, 3-((1H-Pyrazolo[3,4-b]pyridin-5-yl)ethynyl)-N-(4-((4-(2-(2-(3-((2-(2,6-dioxopiperidin-3-yl)-1-oxoisoindolin-4-yl)amino)-3-oxopropoxy)ethoxy)ethyl)piperazin-1-yl)methyl)-3-(trifluoromethyl)phenyl)-4-methylbenzamide] |  | 287 ± 23 nM | 4 ± 0.6 nM | −9.18% | −4.21% |  | 65.3 ± 30.2 nM |  |  |  |  |  |  |  |  |  |  | 
Cc1ccc(C(=O)Nc2ccc(CN3CCN(CCCCCCC(=O)Nc4cccc5c4C(=O)N(C4CCC(=O)NC4=O)C5=O)CC3)c(C(F)(F)F)c2)cc1C#Cc1cnc2[nH]ncc2c1 (stereo not drawn) [compound 7o, 3-((1H-Pyrazolo[3,4-b]pyridin-5-yl)ethynyl)-N-(4-((4-(7-((2-(2,6-dioxopiperidin-3-yl)-1,3-dioxoisoindolin-4-yl)amino)-7-oxoheptyl)piperazin-1-yl)methyl)-3-(trifluoromethyl)phenyl)-4-methylbenzamide] |  | 26.8 ± 9.7 nM | 7.7 ± 1.8 nM | 69.89% | 94.23% |  | 4.2 ± 0.2 nM | 36 h | high plasma concentrations maintained over 48 h | 90.8% | < 5% | no mortality | substantial tumor regression; also recorded: suppresses the growth | induced apoptosis | mediated by CRBN E3 ubiquitin pathway | 6 h | successfully rescue | 24 h
Cc1ccc(C(=O)Nc2ccc(CN3CCN(CCOCCOCCOCCOCCC(=O)Nc4cccc5c4C(=O)N(C4CCC(=O)NC4=O)C5=O)CC3)c(C(F)(F)F)c2)cc1C#Cc1cnc2[nH]ncc2c1 (stereo not drawn) [7i, 1-(4-(4-(3-((1H-Pyrazolo[3,4-b]pyridin-5-yl)ethynyl)-4-methylbenzamido)-2-(trifluoromethyl)benzyl)piperazin-1-yl)-N-(2-(2,6-dioxopiperidin-3-yl)-1,3-dioxoisoindolin-4-yl)-3,6,9,12-tetraoxapentadecan-15-amide] |  | 95.4 ± 37.4 nM | 11.4 ± 7.3 nM | −22.44% | −19.45% |  | 19.9 ± 4.2 nM |  |  |  |  |  |  |  |  |  |  | 
